In article PMC3949619 (Bioorganic & medicinal chemistry, 2013):

Assays:
[1] = in vivo; cited from earlier work
[2] = qualitative statement of the introduction; no reference given; cited from earlier work
[3] = test system: d(TTAGGG)4 quadruplex DNA; assay: UV melting of quadruplex DNA; assay type: binding, human; conditions: range over 50 and 150 mM K+ and over the compounds named together
Procedure, shortened: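 d(TTAGGG)4 at 5 μM strand, annealed at 90 °C for 5 min and slowly cooled over 4 h; test compound 20 μM. Buffer: 10 mM potassium phosphate, pH 7.5, plus KCl at 32 mM (50 mM K+) or 132 mM (150 mM K+). Absorbance read at 295 nm in 0.5 °C steps with 1 min equilibration. Ttran taken from the first-derivative minimum. ΔTtran is the shift against DNA alone, ±1.0 °C.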

[4] = test system: KBH5.0 (overexpresses BCRP); assay: MTT-microtiter plate tetrazolinium cytotoxicity assay; assay type: cell-based, human; conditions: inferred from cytotoxicity in KBH5.0 versus parent KB3-1
[5] = test system: KBV-1 (overexpresses the efflux transporter MDR1); assay: as above; assay type: cell-based, human; conditions: inferred from cytotoxicity in KBV-1 versus parent KB3-1
[6] = test system: human breast cancer xenograft (MDA-MB-435); conditions: MDA-MB-435 human breast cancer xenograft, athymic nude mice; cited from earlier work
KB3-1 = conditions: read-out: IC50 against KB3-1 cells; range for compounds 1 and 2 together; cited from earlier work

Row | Compound | ΔTtran of quadruplex DNA (range given) [3] | substrate for BCRP efflux transporter [4] | substrate for MDR1 efflux transporter [5] | also measured
1 | CC(C)[C@@H]1NC(=O)c2coc(n2)-c2coc(n2)-c2coc(n2)[C@H](CCN(C)C)NC(=O)c2coc(n2)-c2coc(n2)-c2coc1n2 [YAK-1-161] | – | – | – | well tolerated dose levels [1]: ≤ 45 mg/kg
2 | CC(C)[C@@H]1NC(=O)c2coc(n2)-c2coc(n2)-c2coc(n2)[C@H](C(C)C)NC(=O)c2coc(n2)-c2coc(n2)-c2coc1n2 [HXDV] | – | – | – | aqueous solubility [2]: poor aqueous solubility
3 | O=C1N[C@@H](Cc2ccccc2)C(=O)NCc2coc(n2)-c2coc(n2)-c2cccc(c2)-c2cccc(c2)-c2nc(co2)-c2nc1co2 [Compound 18] | 1.1–2.8 °C | – | – | –
4 | CC(C)[C@@H]1NC(=O)c2coc(n2)-c2coc(n2)-c2cccc(c2)-c2cccc(c2)-c2nc(co2)-c2nc(co2)CNC1=O [Compound 17] | 4.1–6.4 °C | – | – | –
5 | NCC[C@@H]1NC(=O)c2coc(n2)-c2coc(n2)-c2cccc(c2)-c2cccc(c2)-c2nc(co2)-c2nc(co2)CNC1=O [Compound 20] | 8.4–14.6 °C | substrates | substrates | –
6 | CC(C)(C)OC(=O)NCC[C@@H]1NC(=O)c2coc(n2)-c2coc(n2)-c2cccc(c2)-c2cccc(c2)-c2nc(co2)-c2nc(co2)CNC1=O [Compound 19] | 1.1–2.8 °C | – | – | –
7 | CN(C)CCc1cc2cc(c1)CNC(=O)c1coc(n1)-c1coc(n1)-c1cccc(n1)-c1nc(co1)-c1nc(co1)C(=O)NC2 [Compound 2] | – | – | – | %T/C value [6]: 27.7%; IC50 (KB3-1): 30 to 40 nM
8 | O=C1CNC(=O)c2coc(n2)-c2coc(n2)-c2cccc(c2)-c2cccc(c2)-c2nc(co2)-c2nc(co2)CN1 [Compound 16] | 4.1–6.4 °C | substrates | substrates | –
9 | CC(C)[C@@H]1NC(=O)c2coc(n2)-c2coc(n2)-c2coc(n2)C/C=C/c2coc(n2)-c2coc(n2)-c2coc1n2 [METV] | – | – | – | aqueous solubility [2]: poor aqueous solubility
10 | CN(C)CC[C@@H]1NC(=O)c2coc(n2)-c2coc(n2)-c2cccc(c2)-c2cccc(c2)-c2nc(co2)-c2nc(co2)CNC1=O [Compound 21] | 8.4–14.6 °C | substrates | substrates | –
